Compounds with a hit are over-represented: about 2.8% of the library has one in this group of screens.
PGE2 EP2 inh = inhibitors of human EP2 prostaglandin E2 receptor; inhibition, % at 25 µM; actives 0.52% (n = 260,000); C6 glioma cells expressing human EP2, cAMP TR-FRET; cells stimulated with saturating PGE2; AID 1422;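 active means percent inhibition above 40 after rounding to a whole number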;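 further: rat C6 glioma host cells with rolipram phosphodiesterase inhibitor present; the protocol text gives 20 µM as final concentration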
EP2 modulator = modulates human prostaglandin E2 receptor EP2 signaling | EP2-expressing cells, cAMP HTRF FRET, PGE2 co-stimulation | induction, % at 25 µM | actives 0.83% (n = 260,000);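 active means compounds whose cAMP rise, as percent of the full-agonist control response, exceeds 60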;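 further: rat C6 glioma line stably carrying human EP2 under a CMV promoter; the protocol text gives 20 µM as final concentration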
NPY Y1 blocker = NPY-Y1 (human) receptor antagonism; actives 1% (n = 200,000); P25929; inhibition, % at 3.6 µM; HEK293-CNG Y1 cells, membrane potential fluorescence; NPY at EC95, then isoproterenol; AID 1040;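 active means inhibition above the campaign mean inhibition of all tested compounds plus 3 SD, cut at about 20% in these data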
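material = HEK293 cells with Y1 receptor plus CNG channel | also added = NPY 25 nM then isoproterenol 1 µM plus Ro 20-1724 25 µM | schedule = dye 3 h, compound 60 min room temperature, stimulation 45 min | measured by = membrane potential fluorescence | benchmarks = high control isoproterenol alone, low control NPY with isoproterenol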
NPY Y2 blocker = antagonists of human neuropeptide Y receptor Y2; actives 0.99% (n = 140,000); inhibition, % at 2.7 µM; P49146; NPY-Y2 expressing cells, antagonist mode; in the data active means inhibition above about 17%
Target sequence (P49146 whole entry, looked up): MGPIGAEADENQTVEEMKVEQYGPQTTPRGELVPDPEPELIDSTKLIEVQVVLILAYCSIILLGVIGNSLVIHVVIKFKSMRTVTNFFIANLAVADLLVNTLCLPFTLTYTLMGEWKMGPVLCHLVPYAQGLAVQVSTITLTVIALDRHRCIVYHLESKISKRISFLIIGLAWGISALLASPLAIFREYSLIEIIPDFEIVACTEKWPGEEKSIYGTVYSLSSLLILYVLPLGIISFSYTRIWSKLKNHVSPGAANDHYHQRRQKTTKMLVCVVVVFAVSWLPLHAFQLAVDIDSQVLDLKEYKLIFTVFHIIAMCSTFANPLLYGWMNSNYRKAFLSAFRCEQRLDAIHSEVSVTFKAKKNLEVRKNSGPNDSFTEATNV
NPY2 pot ag = potentiates or activates human NPY-Y2 receptor; P49146; cells expressing NPY-Y2, potentiator/agonist read-out; activation, % at 3.6 µM; actives 0.45% (n = 220,000); AID 1359; in the data active means activation above about 27%;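 further: cells stimulated with NPY near EC25 plus isoproterenol at EC100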
NPY1 pot ag = human NPY-Y1 potentiation or agonism, primary screen. NPY-Y1 expressing cells, potentiator/agonist activation. activation, % at 3.6 µM. actives 0.37% (n = 220,000). AID 1304; in the data active means activation above about 33%, passing the limit was not always enough;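 further: cells stimulated with NPY at EC10 then isoproterenol at EC100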
Hits are given with their value; i = inactive; nt = no result given; ! = repeats disagree.

SMILES	PGE2 EP2 inh	EP2 modulator	NPY Y1 blocker	NPY Y2 blocker	NPY2 pot ag	NPY1 pot ag
CCN(Cc1ccccc1)C(c1cccs1)c1nnnn1C1CCCCC1 (centres undefined)	i	i	i	i	i	i
COC(=O)/C(=N/Nc1ccc(C)cc1)N1CCCc2ccccc21	i	i	29	19	i	i
Oc1cc(-n2cccn2)c(O)cc1-n1cccn1	114	i	nt	nt	i	i
CCOC(=O)N1CC=C2C(C#N)=C(N)C(C#N)(C#N)C(C(C)C)C2C1 (centres undefined)	i	i	nt	nt	nt	nt
O=C1NC(=O)N(c2cccc(Br)c2)C(=O)/C1=C/c1cccc(O)c1	i	i	nt	nt	nt	nt
COc1ccccc1CNc1cc(CSc2ccc(Cl)cc2)nc(C)n1	i	i	i	i	i	i
CCOC(=O)C1=NN(c2ccccc2)C2(S1)SC(C(C)=O)=C(C)N2c1ccccc1 (centres undefined)	i	63	i	i	i	i
CC(C)(C)c1cc(C(=O)N2CCC[C@H](C(=O)c3ccc4c(c3)OCO4)C2)n[nH]1	i	i	nt	nt	nt	nt
O=C(Nc1ccccc1-c1ccccc1)C1CCCN(S(=O)(=O)c2ccccc2Br)C1 (centres undefined)	i	i	nt	nt	nt	nt
Cc1ccc(C#CC[N+]2(CC#Cc3ccc(C)cc3)CCCCC2)cc1	i	i	27	20	i	i
CCCSc1nc2sc3c(c2c(=O)n1C)CCCC3	i	65.1	nt	nt	nt	nt
CCc1cc2cc3c(cc2nc1SCC(=O)Nc1cc(C)on1)OCO3	i	73!	i	i	i	i
CC(C)[C@@H](Cn1nc(C2CC2)ccc1=O)NC(=O)c1ccco1	i	i	nt	nt	nt	nt
O=C(COC(=O)c1cc(-c2ccccc2)nc2ccccc12)Nc1ccc2c(c1)OCO2	i	i	i	i	i	i
CC(C)(C)c1cc(NCCCn2ccnc2)n2ncc(-c3ccc(Cl)cc3)c2n1	i	i	i	i	i	i
CC(C)NCC(O)c1cc(O)cc(O)c1 (centres undefined)	i	81!	nt	nt	nt	nt
Cn1c(=O)c2c(nc(CN3CCc4ccccc4C3)n2CCc2ccccc2)n(C)c1=O	nt	nt	26.2	i	i	i
Cn1c(=O)c2c(nc(Oc3ccc4c(c3)OCO4)n2Cc2ccc(Br)cc2)n(C)c1=O	i	76	nt	nt	i	i
CCN1/C(=C/c2ccc3ccccc3[n+]2C)Sc2cc(C)ccc21	51.9	i	nt	nt	nt	nt
O=C1C=CC(=O)c2c(O)c(Cl)c(Cl)c(O)c21	129	i	nt	nt	nt	nt
CCc1nc(NC2CCCCC2)c(C#N)c2c1COC(C)(C)C2	i	62.2	i	i	i	i
COCCNC(=O)C(c1cccs1)N(Cc1cccs1)C(=O)Cn1nnc2ccccc21 (centres undefined)	i	i	i	i	i	i
CC1CCCc2sc3nc(NCc4ccco4)n4ncnc4c3c21 (centres undefined)	i	i	39	28	i	i
O=C(Nc1ccccc1N1CCOCC1)c1cccnc1Cl	i	i	i	nt	i	i
CC(=O)C1=C(C)NC(SCC(=O)c2ccc(-c3ccccc3)cc2)=C(C#N)C1c1cccnc1 (centres undefined)	49.4	i	i	i	i	i
SMILES	PGE2 EP2 inh	EP2 modulator	NPY Y1 blocker	NPY Y2 blocker	NPY2 pot ag	NPY1 pot ag
O=C(/C=C/c1ccc(Cl)cc1)N1CCN(c2ccc(Cl)cc2[N+](=O)[O-])CC1	i	i	20.5	i	i	i
Clc1ccc(-c2nc3ccccn3c2CN2CCOCC2)cc1	i	i	i	i	i	i
CCCCCn1c2c(c(=N)c3ccccc31)CCC2	i	i	nt	nt	i	i
Cn1c(=O)c2[nH]c(CS(=O)(=O)Cc3nc4c([nH]3)c(=O)n(C)c(=O)n4C)nc2n(C)c1=O	50	i	nt	nt	nt	nt
CN1CCC[C@H]1c1cccnc1.O=C(O)c1ccccc1O.O=C([OH2+])c1ccccc1O.O=C([OH2+])c1ccccc1O.O=C([OH2+])c1ccccc1O.[Mn]	42	i	nt	nt	nt	nt
CCC(C)(C)n1nnnc1C(c1ccc(OC)c(OC)c1)N1CCN(c2ccccc2)CC1 (centres undefined)	i	i	i	i	i	i
C(#Cc1ccccc1)C[N+]1(CC#Cc2ccccc2)CCCCC1	i	i	i	nt	i	i
C=CS(=O)(=O)c1ccc(Oc2ccc(S(=O)(=O)C=C)cc2)cc1	72.1	i	i	i	i	i
Cc1cc(C#N)c(C)n1-c1cc(C(F)(F)F)ccc1N1CCOCC1	i	i	21.2	20.2	i	i
CC(C)N(C(=O)CN1C(=O)C2CCCN2S(=O)(=O)c2ccccc21)C(C)C (centres undefined)	nt	i	nt	nt	nt	nt
CC1CC(=O)c2c(cc3c(-c4c(O)cc(O)c5c(O)c6c(cc45)OC(C)CC6=O)c(O)cc(O)c3c2O)O1 (centres undefined)	77	i	i	nt	i	i
Cc1ccc(NC(=O)CSc2nnc(-c3ccoc3C)n2CC2CCCO2)cc1C (centres undefined)	i	i	nt	nt	nt	nt
c1ccc(-c2nn3c(nc4nc5ccccc5nc43)s2)cc1	i	i	nt	nt	nt	nt
Oc1ccc(/C=C/c2nc(-c3ccccc3O)n(-c3ccccc3)n2)cc1	i	64.7	i	i	i	i
Cc1ccc(S(=O)(=O)NCCC(c2ccccc2)c2ccco2)cc1 (centres undefined)	i	64	i	i	i	i
CCCc1nc(SCC(=O)Nc2ccc(C)cc2C)c2ccccc2n1	i	i	nt	nt	nt	nt
COc1cc(/C=C2\SC(=S)N(NS(=O)(=O)c3ccccc3)C2=O)cc(OC)c1OC	i	i	nt	nt	i	i
CC1(C)[C@@H]2CC[C@@]1(CS(=O)(=O)Nc1ccccc1)C(=O)C2	50.6	i	nt	nt	nt	nt
Nc1nonc1C(=O)NCCNCc1cc(Br)ccc1OCc1ccc(F)cc1	i	i	i	i	i	i
CCOC(=O)c1c(N)sc(=S)c2c1CCC2	60.8	i	i	i	i	i
CN(Cc1ccccc1)c1nc(-c2ccc([N+](=O)[O-])cc2)nc2ccccc12	i	63.8	i	i	i	i
COc1ccc(-c2[nH]ncc2N=Nc2ccccc2)cc1	i	62	i	nt	i	i
COC(=O)COc1ccc(/C=N/NC(=O)c2ccc(N(Cc3ccccc3)S(C)(=O)=O)cc2)cc1	i	i	i	i	31	61
OC1(c2ccc(F)cc2)CCN(Cc2ccccc2)C1 (centres undefined)	nt	61	i	i	i	i
CCN1CCN(C(c2ccc(Cl)cc2)c2nnnn2C2CCCC2)CC1 (centres undefined)	i	i	nt	nt	nt	nt
CCCC(c1nnnn1C(C)(C)C)N1CCN(c2ccccc2)CC1 (centres undefined)	i	i	21	nt	i	i
CCOC(=O)CSc1nc(C2CCCCC2)nc2ccccc12	i	65.5	nt	nt	nt	nt
CCN1CCN(C(=O)Nc2cccc(C(F)(F)F)c2)CC1	i	i	i	i	i	i
Cc1ccc2[nH]c(=O)c(CN(Cc3ccccc3Cl)Cc3nnnn3C3CCCC3)cc2c1	i	74	nt	nt	nt	nt

Assay outcomes as filed in PubChem.
